# Screens (PubChem)
# The list is not random: actives were taken first. Their share in the collection is about 1.8%.
# Runt-CBFb FRET – blocks binding of human RUNX1 Runt domain to CBFb; 220,000 compounds, 0.46% hits; Cerulean-Runt/Venus-CBFb FRET ratio 530/480, 1 h; inhibition, % at 20 µM; AID 1496;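 active = inhibition over about 50% at 20 µM in the single-dose screen, limit read from the data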;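 note: 0% = DMSO wells and 100% = excess unlabeled CBFb competitor control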
# Target sequence (Q01196 whole entry, looked up, the tested form may be a part): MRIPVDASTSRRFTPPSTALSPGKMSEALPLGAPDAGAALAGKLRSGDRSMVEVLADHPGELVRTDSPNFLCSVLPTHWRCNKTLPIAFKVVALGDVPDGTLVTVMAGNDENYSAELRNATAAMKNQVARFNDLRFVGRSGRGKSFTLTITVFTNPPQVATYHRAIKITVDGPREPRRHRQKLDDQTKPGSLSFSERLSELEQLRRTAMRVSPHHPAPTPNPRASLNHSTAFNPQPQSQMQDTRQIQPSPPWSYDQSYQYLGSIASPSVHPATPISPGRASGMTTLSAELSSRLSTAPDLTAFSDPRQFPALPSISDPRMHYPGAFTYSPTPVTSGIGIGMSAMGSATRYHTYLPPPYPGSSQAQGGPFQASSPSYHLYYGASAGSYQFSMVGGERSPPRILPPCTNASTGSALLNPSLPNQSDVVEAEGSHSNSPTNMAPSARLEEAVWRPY
# Target sequence (Q13951 whole entry, looked up, the tested form may be a part): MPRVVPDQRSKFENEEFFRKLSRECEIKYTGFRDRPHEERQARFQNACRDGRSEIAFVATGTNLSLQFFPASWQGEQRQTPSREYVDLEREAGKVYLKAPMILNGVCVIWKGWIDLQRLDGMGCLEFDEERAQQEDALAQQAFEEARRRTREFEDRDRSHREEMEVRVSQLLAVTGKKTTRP
#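 test system = Cerulean-Runt domain fusion protein, energy donor | probe or stimulus = Venus-CBFb binding partner, 100 nM | incubation = two 1 h room-temperature incubations shielded from light | detection = fluorescence energy transfer, 422 nm excitation, 530/480 nm emission | measure = loss of energy transfer signal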
# RanGTP-Impb inh – inhibitors of RanGTP-importin-beta interaction, primary screen, biochemical, FRET, CFP-Ran, YFP-importin-beta, homogeneous. cell-free CFP-Ran/YFP-importin-beta FRET ratio. inhibition, % (test concentration not listed). 300,000 compounds, 1.1% hits. AID 2216;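 active = more than half of the replicate wells show a fall in the fluorescence ratio signal beyond about 16%, limit read from the data, passing the limit was not always enough; inconclusive = exactly half of the replicate wells pass the set limit; inactive = fewer than half of replicates pass the limit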;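 note: 0% = DMSO wells and 100% = Ran loaded with GDP instead of GTP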
# Runt-SMMHC FRET – inhibitors of human RUNX1 Runt domain binding to CBFb-SMMHC. Q01196+Q13951. Cerulean-Runt/Venus-CBFb-SMMHC FRET ratio 530/480, 1 h. inhibition, % at 20 µM. 220,000 compounds, 0.74% hits;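 active = mean inhibition across duplicate retests at 20 µM reaching about 50%, limit read from the data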;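 note: 0% = DMSO wells and 100% = wells with excess untagged CBFb-SMMHC; inhibitors lower the FRET ratio by blocking Runt binding to CBFb-SMMHC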
# Hck Nef HTS – inhibitors of human Hck kinase activated by Nef; P08631; Recombinant Hck-YEEI plus Nef, Z-Lyte FRET kinase assay; inhibition, % at 20 µM; 220,000 compounds, 0.68% hits;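 active = Hck-Nef kinase inhibition above about 50%, limit read from the data; inactive = inhibition below that limit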;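 note: 0% = DMSO with Hck plus Nef and 100% = Hck alone without Nef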
# RUNX1 CBFb TR – inhibitors of human RUNX1 Runt domain binding to CBFb. shares compounds with Runt-CBFb FRET. TR-FRET RUNX1 Runt domain-CBFb binding. inhibition, % at 20 µM. 480 compounds, 20% hits; in the data active = inhibition above about 40%
# YIC FRET counter – counter-screen for RanGTP-importin-beta inhibitors: YIC FRET probe; AID 435026; IC50, µM; 1,000 compounds, 40% hits; shares compounds with RanGTP-Impb inh; Purified YIC probe, intramolecular FRET ratio YFP/CFP;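 active = fitted half-maximal inhibitory concentration no more than tenfold above the top dose tested; inconclusive = flat fit with 30 to 70% activity, or poor fit; inactive = half-maximal concentration beyond tenfold above the top dose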
# Hck Nef conf – confirmation of Hck-Nef kinase inhibitors. shares compounds with Hck Nef HTS. Recombinant Hck-YEEI:Nef, Z-Lyte FRET kinase assay. calls only at 10 µM. 1,300 compounds, 28% hits. AID 463188;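 active = average inhibition of at least 50%, with Z-scores no higher than 3 in both the phospho-tyrosine peptide and fluorescence counterscreens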
# Starred values were filed as active, the others as inactive; i = inactive; ? = inconclusive; nt = no result given.
SMILES,Runt-CBFb FRET,RanGTP-Impb inh,Runt-SMMHC FRET,Hck Nef HTS,RUNX1 CBFb TR,YIC FRET counter,others
C#CCNC(=O)C1=C[C@@H](C)[C@H](CCCO)[C@@H](OCC)O1,nt,-2,nt,nt,nt,nt,
Cc1ccc(-n2c(=O)c(C#N)cc3c(=O)n4ccccc4nc32)cc1,19,44*,60*,94*,nt,0.72*,
Cc1cc(C(=O)NN)c2cc(Br)ccc2n1,2,4,-1,-22,nt,nt,
C=CCn1c(N)c(C(=O)OCCC)c2nc3ccccc3nc21,69*,21*,119*,36,16,>50,
CCCCn1c(NC(=O)c2ccc(Br)o2)c(S(=O)(=O)c2ccccc2)c2nc3ccccc3nc21,64*,25*,136*,84*,2,4.9*,
Cc1[nH]nc(Sc2ccccn2)c1[N+](=O)[O-],-1,-2,4,3,nt,nt,
Cc1cnc(CNC(=O)C2CCC(=O)N(Cc3ccc(Cl)cc3)C2)[nH]1 (stereo unspecified),nt,5,nt,nt,nt,nt,
CCOCCCNC(=O)/C(C#N)=C/c1cc(Br)c(O)c(Br)c1,68*,38*,116*,21,-20,15*,
Nc1nc2c([N+](=O)[O-])cccc2s1,1,-1,-1,25,nt,nt,
CC(C)(C)OC(=O)C(Cl)(C(=O)OC(C)(C)C)c1ccc2nnnn2n1,0,3,-3,17,nt,nt,
CCOc1ccc(C(=O)NC(=S)NC2CCCC2)cc1[N+](=O)[O-],-2,5,1,1,nt,nt,
COc1cccc(C2C(C(=O)Nc3nc4ccccc4s3)=C(C)NC3=C2C(=O)CC(C)(C)C3)c1OC (stereo unspecified),54*,69*,82*,57*,6,nt,
Oc1cccc(/C=N/Nc2cc(N3CCCC3)nc(N3CCCC3)n2)c1,2,21*,5,4,nt,>50,
Nc1ccc2c(c1)Cc1cc([N+](=O)[O-])ccc1-2,-20,-16,-57,-1,nt,nt,
CC(=O)Nc1cccc(C(=O)N/N=C/c2ccc(F)cc2)c1,-2,22*,0,4,nt,>50,
COCCNC(=O)c1ccc(Cn2c(=S)[nH]c3cc4c(cc3c2=O)OCO4)cc1,1,4,-17,9,nt,nt,
CCN(C(=O)COC(=O)Cc1c[nH]c2ccccc12)c1c(N)n(Cc2ccccc2)c(=O)[nH]c1=O,nt,-2,nt,nt,nt,nt,
CCCCc1cc(=O)oc2c(CN(C)C)c(O)c(Cl)cc12,75*,nt,156*,117*,-7,nt,
CCn1c(CCC(=O)Nc2nc3c(s2)CCCC3)nc2cc(S(=O)(=O)N(C)C)ccc21,-3,?,4,11,nt,nt,
COc1ccc(NS(=O)(=O)c2ccc(OCC(=O)N3CCOCC3)cc2)cc1Cl,nt,1,nt,nt,nt,nt,
COc1ccccc1C(=O)NC(=O)COC(=O)c1ccc(C)o1,nt,-1,nt,nt,nt,nt,
CCCc1noc(-c2cccc([N+](=O)[O-])c2)n1,0,24*,2,-19,nt,>50,
CCCCc1cc(=O)oc2cc(OCC(=O)N(CC)CC)c(Cl)cc12,-7,-2,-7,3,nt,nt,
Cc1cc(C)c2cccc(N)c2n1,2,4,-2,27,nt,nt,
CCN1C2=C(C(=O)CCC2)C(c2ccc(O)c(Br)c2)C2=C1CCCC2=O,54*,35*,122*,10,27,8.4*,
SMILES,Runt-CBFb FRET,RanGTP-Impb inh,Runt-SMMHC FRET,Hck Nef HTS,RUNX1 CBFb TR,YIC FRET counter,others
COc1c(O)ccc(/C=C(\C#N)c2nc3ccccc3[nH]2)c1[N+](=O)[O-],74*,20*,100*,50*,0,nt,Hck Nef conf=i
CC(NC(=O)OC(C)(C)C)C(=O)Oc1ccc2ccc(=O)oc2c1 (stereo unspecified),68*,nt,113*,74*,36,nt,
O=C(CCn1nc(-c2ccc(Cl)cc2)ccc1=O)N1CCN(c2ccc(F)cc2)CC1,nt,-2,nt,nt,nt,nt,
O=C(Cc1ccccc1)NNc1c2ccccc2nc2ccccc12,17,34*,20,5,nt,>50,
NC(=O)CC(NC(=O)c1cccc(Br)c1)c1ccc(NC2CCCCCCCCCCC2)c([N+](=O)[O-])c1 (stereo unspecified),nt,0,nt,nt,nt,nt,
CCCCCCn1ccc(=N)cc1,2,-3,2,0,nt,nt,
CCn1nc(NC(C)=O)c2cc3ccc(C)cc3nc21,nt,4,nt,nt,nt,nt,
COCCN1C=C(C(=O)OC)C(c2cc(Br)c(OC)c(OC)c2)C(C(=O)OC)=C1,73*,20*,142*,68*,39,31*,
CN(C)c1ccc(/C=C(\NC(=O)c2ccccc2)C(=O)NCc2ccncc2)cc1,nt,23*,nt,nt,nt,>50,
CCc1c(C)c2cc(Cl)c(O)c(CN3CCCCC3)c2oc1=O,85*,22*,156*,118*,-6,26*,
CC(=O)O/N=C/c1c(Cl)n(C)c2ccccc12,-1,48*,4,7,nt,>50,
CCOC(=O)C1CCN(c2cc(=O)n(C3CCCCC3)c(=O)[nH]2)CC1,-2,51*,3,0,nt,>50,
CCOc1cc(S(=O)(=O)n2nc(C)cc2C)ccc1Br,0,1,-4,-42,nt,nt,
Cc1cccn2c(=O)c(C(=O)NC3CCCCC3)c(O)nc12,nt,0,nt,nt,nt,nt,
CC(=O)Oc1ccc2ccc(=O)oc2c1,51*,13,85*,122*,39,nt,
COc1ccccc1/C=C/c1nc(C#N)c(N(C)C)o1,nt,28*,nt,nt,nt,13*,
CS(=O)(=O)N(CC(=O)NCCSCc1ccco1)c1ccc(Cl)cc1,3,16*,-1,19,nt,>50,
CC(=O)N1CCc2c(sc(NC(=O)c3ccc4c(c3)OCCO4)c2C#N)C1,65*,39*,90*,0,-246,52*,
Cn1c(N/N=C/c2c[nH]c3ccccc23)nc2ccccc21,5,5,2,-1,nt,nt,
Cc1ccc(CNC(=O)c2cccnc2)cc1,nt,21*,nt,nt,nt,>50,
O=C(CSc1nnc2ccccn12)Nc1ccccc1C(=O)O,0,3,-2,22,nt,nt,
COc1cc(C2C(C#N)=C(N)N(Nc3ccccc3)C3=C2C(=O)CC(C)(C)C3)ccc1OCc1ccccc1 (stereo unspecified),18,5,32,5,nt,nt,
COC(=O)C1=CN(Cc2ccccc2)C=C(C(=O)OC)C1c1ccc(O)c(OC)c1,nt,28*,nt,nt,nt,>50,
Cc1ccccc1-n1c(=O)c2ccccc2n2nnnc12,-1,1,2,9,nt,nt,
CCCn1nc(NC(=O)C2CCCO2)c2cc3cccc(C)c3nc21 (stereo unspecified),62*,68*,82*,52*,24,nt,Hck Nef conf=i
